{
  "source": "paper PMC3286832",
  "about": "(Nature Communications, 2011)",
  "molecules": {"B1": {"name": "MPP8 W80A: cage mutant of MPP8 chromodomain, Trp80 to alanine (protein)", "chain": "MEQVAEGARVTAVPVSAADSTEELAEVEEGVGVVGEDNDAAARGAEAFGDSEEDGEDVFEVEKILDMKTEGGKVLYKVRAKGYTSDDDTWEPEIHLEDCKEVLLEFRKKIAENKAKAVRKDIQRLSLNNDIFEANSDSDQQSETKEDTSPKKKKKKLRQREEKSPDDLKKKKAKAGKLKDKSKPDLESSLESLVFDLRTKKRISEAKEELKESKKPKKDEVKETKELKKVKKGEIRDLKTKTREDPKENRKTKKEKFVESQVESESSVLNDSPFPEDDSEGLHSDSREEKQNTKSARERAGQDMGLEHGFEKPLDSAMSAEEDTDVRGRRKKKTPRKAEDTRENRKLENKNAFLEKKTVPKKQRNQDRSKSAAELEKLMPVSAQTPKGRRLSGEERGLWSTDSAEEDKETKRNESKEKYQKRHDSDKEEKGRKEPKGLKTLKEIRNAFDLFKLTPEEKNDVSENNRKREEIPLDFKTIDDHKTKENKQSLKERRNTRDETDTWAYIAAEGDQEVLDSVCQADENSDGRQQILSLGMDLQLEWMKLEDFQKHLDGKDENFAATDAIPSNVLRDAVKNGDYITVKVALNSNEEYNLDQEDSSGMTLVMLAAAGGQDDLLRLLITKGAKVNGRQKNGTTALIHAAEKNFLTTVAILLEAGAFVNVQQSNGETALMKACKRGNSDIVRLVIECGADCNILSKHQNSALHFAKQSNNVLVYDLLKNHLETLSRVAEETIKDYFEARLALLEPVFPIACHRLCEGPDFSTDFNYKPPQNIPEGSGILLFIFHANFLGKEVIARLCGPCSVQAVVLNDKFQLPVFLDSHFVYSFSPVAGPNKLFIRLTEAPSAKVKLLIGAYRVQLQ", "modifications": "left off: Flag, end not stated, kept"}},
  "key": {"[1]": {"tested_on": "MPP8–GLP interaction in 293T cells", "test": "Co-immunoprecipitation of MPP8 and GLP in 293T cells", "assay_type": "cell-based, human", "method_in_brief": "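293T cells (parental, or MPP8 stable knockdown for the chromodomain W80A mutant) were cotransfected with Flag-MPP8 and HA-GLP (WT, K199R, K205R or K209R) for 48 h. Lysates were immunoprecipitated with 1 μg anti-HA or anti-Flag on protein-G agarose, washed with IPH containing 300 or 600 mM NaCl, and analysed by western blot. Input was 5%.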"}, "[2]": {"tested_on": "hDNMT3A–MPP8 interaction in 293T cells", "test": "Co-immunoprecipitation of hDNMT3A and MPP8 in 293T cells", "assay_type": "cell-based, human", "settings": "immunoprecipitation–western", "method_in_brief": "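293T cells were transfected for 48 h with Myc-hDNMT3A constructs (WT or K47R; in one setup, co-expressed with HA–GLP in GLP stable-knockdown cells). IP used 1 μg anti-Myc with protein-G agarose and three washes in IPH containing 300 or 600 mM NaCl. Western used anti-Myc/MPP8; input was 1–2%.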"}},
  "data": [
    {"molecule": "B1", "values": [
      {"measurement": "MPP8–GLP interaction in cells", "setting": "[1]", "result": "abrogates MPP8–GLP interaction in cells"},
      {"measurement": "interaction of hDNMT3A with MPP8 in cells", "setting": "[2]", "result": "abrogate binding to hDNMT3a"}
    ]}
  ]
}
